Source: ChEMBL document CHEMBL2062435, “Synthesis and in vitro antibacterial activity of gemifloxacin derivatives containing a substituted benzyloxime moiety” (2012)

How the values were obtained:
Type in all cases: functional
Pseudomonas aeruginosa [1] = experiment: Antimicrobial activity against Pseudomonas aeruginosa 10-12 after 18-24 hrs by two-fold serial dilution method
Procedure, shortened: (§1)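 Agar-medium twofold serial dilution against Gram-positive and Gram-negative strains; MIC taken as the lowest compound concentration giving complete inhibition of bacterial growth after incubation at 35 °C for 18-24 h.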

[2] = tested on: Staphylococcus epidermidis; experiment: Antimicrobial activity against extended spectrum beta-lactamases-producing methicillin-sensitive Staphylococcus epidermidis 10-11 after 18-24 hrs by two-fold serial dilution method; procedure, shortened: as §1
Escherichia coli [3] = experiment: Antimicrobial activity against extended spectrum beta-lactamases-producing Escherichia coli 10-4 after 18-24 hrs by two-fold serial dilution method; procedure, shortened: as §1
Klebsiella pneumoniae [4] = experiment: Antimicrobial activity against Klebsiella pneumoniae 10-4 after 18-24 hrs by two-fold serial dilution method; procedure, shortened: as §1
Staphylococcus aureus [5] = experiment: Antimicrobial activity against extended spectrum beta-lactamases-producing methicillin-sensitive Staphylococcus aureus 10-14 after 18-24 hrs by two-fold serial dilution method; procedure, shortened: as §1
Pseudomonas aeruginosa [6] = experiment: Antimicrobial activity against extended spectrum beta-lactamases-producing Pseudomonas aeruginosa 10-20 after 18-24 hrs by two-fold serial dilution method; procedure, shortened: as §1
Pseudomonas aeruginosa [7] = experiment: Antimicrobial activity against extended spectrum beta-lactamases-producing Pseudomonas aeruginosa 10-9 after 18-24 hrs by two-fold serial dilution method; procedure, shortened: as §1
Enterococcus faecalis [8] = experiment: Antimicrobial activity against Enterococcus faecalis 10-5 after 18-24 hrs by two-fold serial dilution method; procedure, shortened: as §1
[9] = tested on: Staphylococcus epidermidis; experiment: Antimicrobial activity against extended spectrum beta-lactamases-producing methicillin-resistant Staphylococcus epidermidis 10-13 after 18-24 hrs by two-fold serial dilution method
Procedure, shortened: (§2)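 Agar twofold serial dilution MIC against clinical isolates. MIC was taken as the lowest concentration giving complete inhibition of bacterial growth after incubation at 35 °C for 18-24 h.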

Klebsiella pneumoniae [10] = experiment: Antimicrobial activity against extended spectrum beta-lactamases-producing Klebsiella pneumoniae 10-1 after 18-24 hrs by two-fold serial dilution method; procedure, shortened: as §1
Enterococcus faecalis [11] = experiment: Antimicrobial activity against Enterococcus faecalis 10-6 after 18-24 hrs by two-fold serial dilution method; procedure, shortened: as §1
Klebsiella pneumoniae [12] = experiment: Antimicrobial activity against extended spectrum beta-lactamases-producing Klebsiella pneumoniae 10-3 after 18-24 hrs by two-fold serial dilution method; procedure, shortened: as §1
Escherichia coli [13] = experiment: Antimicrobial activity against Escherichia coli 10-1 after 18-24 hrs by two-fold serial dilution method; procedure, shortened: as §1
Klebsiella pneumoniae [14] = experiment: Antimicrobial activity against Klebsiella pneumoniae 10-2 after 18-24 hrs by two-fold serial dilution method; procedure, shortened: as §1
Pseudomonas aeruginosa [15] = experiment: Antimicrobial activity against extended spectrum beta-lactamases-producing Pseudomonas aeruginosa 10-18 after 18-24 hrs by two-fold serial dilution method; procedure, shortened: as §1
Pseudomonas aeruginosa [16] = experiment: Antimicrobial activity against extended spectrum beta-lactamases-producing Pseudomonas aeruginosa 10-15 after 18-24 hrs by two-fold serial dilution method; procedure, shortened: as §1
[17] = tested on: Staphylococcus epidermidis; experiment: Antimicrobial activity against extended spectrum beta-lactamases-producing methicillin-resistant Staphylococcus epidermidis 10-10 after 18-24 hrs by two-fold serial dilution method; procedure, shortened: as §2
Klebsiella pneumoniae [18] = experiment: Antimicrobial activity against extended spectrum beta-lactamases-producing Klebsiella pneumoniae 10-2 after 18-24 hrs by two-fold serial dilution method; procedure, shortened: as §1
Enterococcus faecalis [19] = experiment: Antimicrobial activity against Enterococcus faecalis 10-7 after 18-24 hrs by two-fold serial dilution method; procedure, shortened: as §1
Staphylococcus aureus [20] = experiment: Antimicrobial activity against extended spectrum beta-lactamases-producing methicillin-sensitive Staphylococcus aureus 10-13 after 18-24 hrs by two-fold serial dilution method; procedure, shortened: as §1
Escherichia coli [21] = experiment: Antimicrobial activity against extended spectrum beta-lactamases-producing Escherichia coli 10-3 after 18-24 hrs by two-fold serial dilution method; procedure, shortened: as §1
Escherichia coli [22] = experiment: Antimicrobial activity against Escherichia coli 10-2 after 18-24 hrs by two-fold serial dilution method; procedure, shortened: as §1
Staphylococcus aureus [23] = experiment: Antimicrobial activity against Staphylococcus aureus ATCC […] after 18-24 hrs by two-fold serial dilution method; procedure, shortened: as §1
Escherichia coli [24] = experiment: Antimicrobial activity against Escherichia coli 10-3 after 18-24 hrs by two-fold serial dilution method; procedure, shortened: as §1
Staphylococcus aureus [25] = experiment: Antimicrobial activity against extended spectrum beta-lactamases-producing methicillin-resistant Staphylococcus aureus 10-15 after 18-24 hrs by two-fold serial dilution method; procedure, shortened: as §2
Pseudomonas aeruginosa [26] = experiment: Antimicrobial activity against extended spectrum beta-lactamases-producing Pseudomonas aeruginosa 10-5 after 18-24 hrs by two-fold serial dilution method; procedure, shortened: as §1
Streptococcus pneumoniae [27] = experiment: Antimicrobial activity against extended spectrum beta-lactamases-producing Streptococcus pneumoniae 10-1 after 18-24 hrs by two-fold serial dilution method; procedure, shortened: as §1
Staphylococcus aureus [28] = experiment: Antimicrobial activity against extended spectrum beta-lactamases-producing methicillin-resistant Staphylococcus aureus 10-11 after 18-24 hrs by two-fold serial dilution method; procedure, shortened: as §2
Klebsiella pneumoniae [29] = experiment: Antimicrobial activity against Klebsiella pneumoniae 10-3 after 18-24 hrs by two-fold serial dilution method; procedure, shortened: as §1
Enterococcus faecium [30] = experiment: Antimicrobial activity against Enterococcus faecium 10-5 after 18-24 hrs by two-fold serial dilution method; procedure, shortened: as §1
[31] = tested on: Staphylococcus epidermidis; experiment: Antimicrobial activity against extended spectrum beta-lactamases-producing methicillin-sensitive Staphylococcus epidermidis 10-15 after 18-24 hrs by two-fold serial dilution method; procedure, shortened: as §1
Escherichia coli [32] = experiment: Antimicrobial activity against Escherichia coli ATCC 25922 after 18-24 hrs by two-fold serial dilution method; procedure, shortened: as §1
[33] = tested on: Staphylococcus epidermidis; experiment: Antimicrobial activity against extended spectrum beta-lactamases-producing methicillin-sensitive Staphylococcus epidermidis 10-13 after 18-24 hrs by two-fold serial dilution method; procedure, shortened: as §1
Escherichia coli [34] = experiment: Antimicrobial activity against extended spectrum beta-lactamases-producing Escherichia coli 10-2 after 18-24 hrs by two-fold serial dilution method; procedure, shortened: as §1
Streptococcus pneumoniae [35] = experiment: Antimicrobial activity against extended spectrum beta-lactamases-producing Streptococcus pneumoniae 10-4 after 18-24 hrs by two-fold serial dilution method; procedure, shortened: as §1
Enterococcus faecium [36] = experiment: Antimicrobial activity against Enterococcus faecium 10-9 after 18-24 hrs by two-fold serial dilution method; procedure, shortened: as §1

SMILES | MIC (Pseudomonas aeruginosa [1]) [µg/mL] | MIC [2] [µg/mL] | MIC (Escherichia coli [3]) [µg/mL] | MIC (Klebsiella pneumoniae [4]) [µg/mL] | MIC (Staphylococcus aureus [5]) [µg/mL] | MIC (Pseudomonas aeruginosa [6]) [µg/mL] | MIC (Pseudomonas aeruginosa [7]) [µg/mL] | MIC (Enterococcus faecalis [8]) [µg/mL] | MIC [9] [µg/mL] | MIC (Klebsiella pneumoniae [10]) [µg/mL] | MIC (Enterococcus faecalis [11]) [µg/mL] | MIC (Klebsiella pneumoniae [12]) [µg/mL] | MIC (Escherichia coli [13]) [µg/mL] | MIC (Klebsiella pneumoniae [14]) [µg/mL] | MIC (Pseudomonas aeruginosa [15]) [µg/mL] | MIC (Pseudomonas aeruginosa [16]) [µg/mL] | MIC [17] [µg/mL] | MIC (Klebsiella pneumoniae [18]) [µg/mL] | MIC (Enterococcus faecalis [19]) [µg/mL] | MIC (Staphylococcus aureus [20]) [µg/mL] | further results
CS(=O)(=O)O.NCC1CN(c2nc3c(cc2F)c(=O)c(C(=O)O)cn3C2CC2)C/C1=N\OCc1ccc2c(c1)OCCO2 (racemic) | 2 | 0.5 | 2 | 128 | 0.06 | 2 | 2 | 0.5 | 0.5 | > 128 | 4 | 4 | 16 | 16 | 4 | 2 | 0.5 | > 128 | 1 | 0.06 | MIC (Escherichia coli [21]): > 128 µg/mL; MIC (Escherichia coli [22]): 4 µg/mL; MIC (Staphylococcus aureus [23]): 0.06 µg/mL; MIC (Escherichia coli [24]): 4 µg/mL; MIC (Staphylococcus aureus [25]): 0.5 µg/mL; MIC (Pseudomonas aeruginosa [26]): 2 µg/mL; MIC (Streptococcus pneumoniae [27]): 0.5 µg/mL; MIC (Staphylococcus aureus [28]): 1 µg/mL; MIC (Klebsiella pneumoniae [29]): 32 µg/mL; MIC (Enterococcus faecium [30]): 8 µg/mL; MIC [31]: 0.5 µg/mL; MIC (Escherichia coli [32]): 0.25 µg/mL; MIC [33]: 2 µg/mL; MIC (Escherichia coli [34]): > 128 µg/mL; MIC (Streptococcus pneumoniae [35]): 2 µg/mL; MIC (Enterococcus faecium [36]): 8 µg/mL
COc1ccc(CO/N=C2\CN(c3nc4c(cc3F)c(=O)c(C(=O)O)cn4C3CC3)CC2CN)c(Cl)c1OC.CS(=O)(=O)O (racemic) | 16 | 0.25 | 4 | > 128 | 0.015 | 16 | 8 | 0.25 | 0.5 | > 128 | 4 | > 128 | > 128 | > 128 | 16 | 32 | 0.5 | > 128 | 2 | 0.015 | MIC (Escherichia coli [21]): > 128 µg/mL; MIC (Escherichia coli [22]): 32 µg/mL; MIC (Staphylococcus aureus [23]): 0.008 µg/mL; MIC (Escherichia coli [24]): 16 µg/mL; MIC (Staphylococcus aureus [25]): 0.25 µg/mL; MIC (Pseudomonas aeruginosa [26]): 16 µg/mL; MIC (Streptococcus pneumoniae [27]): 0.5 µg/mL; MIC (Staphylococcus aureus [28]): 1 µg/mL; MIC (Klebsiella pneumoniae [29]): 8 µg/mL; MIC (Enterococcus faecium [30]): 4 µg/mL; MIC [31]: 1 µg/mL; MIC (Escherichia coli [32]): 0.25 µg/mL; MIC [33]: 0.03 µg/mL; MIC (Escherichia coli [34]): > 128 µg/mL; MIC (Streptococcus pneumoniae [35]): 0.06 µg/mL; MIC (Enterococcus faecium [36]): 4 µg/mL
